Reference: ChEMBL document CHEMBL1129936, “Water soluble furoxan derivatives as NO prodrugs” (J Med Chem, 1997)

How the values were obtained:
Rattus norvegicus [1] = organism: Rattus norvegicus; assay: Relaxation of endothelium […] strips of rat aorta precontracted with noradrenaline; assay type: functional
Outline: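 Rat aortic strips in Krebs solution at 37 °C, gassed 95% O2-5% CO2 (pH 7.4), equilibrated 1 h, then contracted with noradrenaline 1 µM (submaximal). Cumulative concentration-response curves for relaxation gave EC50.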

Rattus norvegicus [2] = organism: Rattus norvegicus; assay: Relaxation of endothelium […] strips of rat aorta precontracted with noradrenaline in presence of 10 uM HbO2; assay type: functional
Outline: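 Rat aortic strips in Krebs at 37 °C (95% O2-5% CO2, pH 7.4), precontracted with 1 µM noradrenaline and exposed to oxyhemoglobin 10 µM for at least 10 min before the vasodilator was added. Oxyhemoglobin came from bovine hemoglobin reduced with excess sodium dithionite at 4 °C. Relaxation concentration-response curves gave EC50.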

[3] = Nitric oxide released from prodrug in the absence of cysteine
Outline: (§1)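 Compound at 10^-4 M final in pH 7.4 buffered water, no thiol, held at 37 °C for 1 h or 24 h. Nitrite was measured by Griess reagent: 10 min at room temperature, absorbance at 540 nm, sodium nitrite standards 10-80 nmol/mL. Reported as percent NO2- (mol/mol) ± SEM.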

[4] = Nitric oxide released from prodrug in the presence of cysteine
Outline: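 Compound at 10^-4 M final was incubated 1 h at 37 °C, pH 7.4, with a 50-fold molar excess of cysteine (1:50). Nitrite was read by the Griess reaction at 540 nm after 10 min at room temperature against nitrite standards (10-80 nmol/mL). Given as percent NO2- (mol/mol) ± SEM.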

[5] = Nitric oxide releasing capability in the absence of cysteine after 24 hr; outline: as §1

Row | Compound | EC50 (Rattus norvegicus [1]; Rattus norvegicus, Aorta) | EC50 (Rattus norvegicus [2]; Rattus norvegicus, Aorta) | % NO2- [3] | % NO2- [4] | % NO2- [5] | EC50 (Rattus norvegicus [1]) | EC50 (Rattus norvegicus [2])
1 | CN(C)CCSc1c(-c2ccccc2)no[n+]1[O-] | 1.55 µM | 11.5 µM | 0 M/M | 35 M/M |  |  | 
2 | CN(C)CCCOc1no[n+]([O-])c1-c1ccccc1 | 14.3 µM | 124 µM | 0 M/M | 3.9 M/M |  |  | 
3 | CN(C)CCS(=O)(=O)c1c(-c2ccccc2)no[n+]1[O-] | 0.0826 µM | 1.01 µM | 0 M/M | 36.3 M/M | 33 M/M |  | 
4 | NCCOc1no[n+]([O-])c1S(=O)(=O)c1ccccc1 | 0.013 µM | 0.046 µM | 0 M/M | 19.7 M/M |  |  | 
5 | CN(C)CCOc1no[n+]([O-])c1-c1ccccc1 | 7.35 µM | 68 µM | 0 M/M | 3.9 M/M |  |  | 
6 | CN(C)CCSc1no[n+]([O-])c1-c1ccccc1 | 48.1 µM | 124 µM | 0 M/M | 2.9 M/M |  |  | 
7 | CN(C)CCOc1c(-c2ccccc2)no[n+]1[O-] | 1.23 µM | 2.22 µM | 6.3 M/M | 62.9 M/M | 97 M/M |  | 
8 | NCCSc1c(-c2ccccc2)no[n+]1[O-] | 3.48 µM | 15 µM | 4.5 M/M | 37.9 M/M | 56 M/M |  | 
9 | SODIUM NITROPRUSSIDE [listing 1 of 2 here] |  |  |  |  |  | 0.0215 µM | 0.0481 µM
10 | NCCSc1no[n+]([O-])c1-c1ccccc1 | 15.2 µM | 78 µM | 0 M/M | 2.8 M/M |  |  | 
11 | CN(C)CCSc1c(S(=O)(=O)c2ccccc2)no[n+]1[O-] | 0.0557 µM | 0.33 µM | 95.3 M/M | 58.5 M/M | 100 M/M |  | 
12 | CN(C)CCS(=O)(=O)c1no[n+]([O-])c1-c1ccccc1 | 0.101 µM | 0.43 µM | 0 M/M | 8.8 M/M |  |  | 
13 | CN(C)CCCOc1no[n+]([O-])c1S(=O)(=O)c1ccccc1 | 0.03 µM | 0.13 µM | 0 M/M | 20.2 M/M |  |  | 
14 | CN(C)CCCOc1c(-c2ccccc2)no[n+]1[O-] | 1.03 µM | 3.63 µM | 0 M/M | 91.1 M/M |  |  | 
15 | CN(C)CCSc1no[n+]([O-])c1S(=O)(=O)c1ccccc1 | 0.052 µM | 0.35 µM | 0 M/M | 27.9 M/M |  |  | 
16 | CN(C)CCOc1no[n+]([O-])c1S(=O)(=O)c1ccccc1 | 0.0041 µM | 0.048 µM | 0 M/M | 58.9 M/M |  |  | 
17 | O=[N+]([O-])OCC(CO[N+](=O)[O-])O[N+](=O)[O-] [NITROGLYCERIN] | 0.0224 µM |  | 0 M/M | 45 M/M |  |  | 
18 | SODIUM NITROPRUSSIDE [listing 2 of 2 here] |  |  | 1.5 M/M | 58 M/M |  |  | 
